From ChEMBL document CHEMBL1141642, “Rate enhancement of the oxidative folding of lysozyme by the use of aromatic thiol containing redox buffers” (Bioorg Med Chem, 2008)

How the values were obtained:
Gallus gallus [1] = species: Gallus gallus; assay: Effect on reduced chicken lysozyme folding activity assessed as maximal activity at 8 mM at pH 7; design: scale not given: the % may be the effect or the level left
How it was run: (§1)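 Denatured reduced lysozyme diluted 100-fold to 7 µM into deoxygenated 0.1 M Bis–Tris propane pH 7.0, 1 mM EDTA, 0.5 M GdnHCl, 0.2 mM GSSG plus aromatic thiol, 25 °C. Timed aliquots assayed for lytic activity on M. lysodeikticus (decrease in 450 nm scattering over 2 min). Fit to y=A(1−e^−kt), A = maximal %activity; at least seven independent assays on separate days.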

[2] = Dissociation constant, pKa of the compound; format: physicochemical
Gallus gallus [3] = species: Gallus gallus; assay: Effect on reduced chicken lysozyme folding activity assessed as maximal activity at 8 mM at pH 6; design: scale not given: the % may be the effect or the level left
How it was run: (§2)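 Denatured reduced lysozyme (DTE-reduced in 6 M GdnHCl, desalted) diluted 100-fold to 7 µM (0.1 mg/mL) into deoxygenated 0.1 M Bis–Tris pH 6.0, 1 mM EDTA, 0.5 M GdnHCl, 0.2 mM GSSG plus aromatic thiol, 25 °C. Aliquots assayed over time by lysis of M. lysodeikticus (450 nm light scattering, 2 min slope). Curves fit to y=A(1−e^−kt), A = maximal %activity; at least four assays on separate days, standard deviation.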

Gallus gallus [4] = species: Gallus gallus; assay: Effect on reduced chicken lysozyme folding activity assessed as maximal activity at 15 mM at pH 7; design: scale not given: the % may be the effect or the level left; how it was run: as §1
Gallus gallus [5] = species: Gallus gallus; assay: Effect on reduced chicken lysozyme folding activity assessed as maximal activity at 15 mM at pH 6; design: scale not given: the % may be the effect or the level left; how it was run: as §2
Gallus gallus [6] = species: Gallus gallus; assay: Effect on reduced chicken lysozyme folding activity assessed as maximal activity at 20 mM at pH 7; design: scale not given: the % may be the effect or the level left; how it was run: as §1
Gallus gallus [7] = species: Gallus gallus; assay: Effect on reduced chicken lysozyme folding activity assessed as maximal activity at 20 mM at pH 6; design: scale not given: the % may be the effect or the level left; how it was run: as §2

O=C(O)c1ccc(S)cc1
Activity (Gallus gallus [1]): 70%
pKa [2]: 5.95
Activity (Gallus gallus [3]): 60%

O=P(O)(O)Cc1ccc(S)cc1
pKa [2]: 6.6
Activity (Gallus gallus [3]): 67%
Activity (Gallus gallus [4]): 67%

O=S(=O)(O)c1ccc(S)cc1
Activity (Gallus gallus [5]): 50%
pKa [2]: 5.7
Activity (Gallus gallus [6]): 62%

O=C(O)Cc1ccc(S)cc1
Activity (Gallus gallus [1]): 45%
Activity (Gallus gallus [3]): 16%

C[N+](C)(C)Cc1ccc(S)cc1
Activity (Gallus gallus [7]): 85%
pKa [2]: 5.5
Activity (Gallus gallus [6]): 72%
